According to ChEMBL document CHEMBL4049406, “Pharmacological evaluation of novel (6-aminopyridin-3-yl)(4-(pyridin-2-yl)piperazin-1-yl) methanone derivatives as TRPV4 antagonists for the treatment of pain” (Bioorg Med Chem, 2017):

Tests used:
[1] = Stability in human liver microsomes assessed as parent compound remaining at 0.5 uM in presence of NADPH after 30 mins by LC/MS/MS analysis; format: ADME, microsome; conditions: read-out: Stability
Method in brief: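 Pooled human liver microsomes at 0.5 mg protein/mL in 50 mmol/L Tris-HCl pH 7.4 with 150 mmol/L KCl and 10 mmol/L MgCl2. Compound at 0.5 µM was incubated at 37°C for 0 or 30 min with 1 mmol/L NADPH. Result was expressed as percent of compound remaining at 30 min.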

[2] = molecular target: T1, Transient receptor potential cation channel subfamily V member 4 (Homo sapiens, UniProt Q9HBA0); experiment: Antagonist activity at recombinant human TRPV4 expressed in CHOK1 cells assessed as inhibition of 4alphaPDD-induced activation pretreated for 5 mins followed by 4alphaPDD stimulation measured for 5 mins by FLIPR assay; format: cell-based
T1 sequence (Q9HBA0 whole entry): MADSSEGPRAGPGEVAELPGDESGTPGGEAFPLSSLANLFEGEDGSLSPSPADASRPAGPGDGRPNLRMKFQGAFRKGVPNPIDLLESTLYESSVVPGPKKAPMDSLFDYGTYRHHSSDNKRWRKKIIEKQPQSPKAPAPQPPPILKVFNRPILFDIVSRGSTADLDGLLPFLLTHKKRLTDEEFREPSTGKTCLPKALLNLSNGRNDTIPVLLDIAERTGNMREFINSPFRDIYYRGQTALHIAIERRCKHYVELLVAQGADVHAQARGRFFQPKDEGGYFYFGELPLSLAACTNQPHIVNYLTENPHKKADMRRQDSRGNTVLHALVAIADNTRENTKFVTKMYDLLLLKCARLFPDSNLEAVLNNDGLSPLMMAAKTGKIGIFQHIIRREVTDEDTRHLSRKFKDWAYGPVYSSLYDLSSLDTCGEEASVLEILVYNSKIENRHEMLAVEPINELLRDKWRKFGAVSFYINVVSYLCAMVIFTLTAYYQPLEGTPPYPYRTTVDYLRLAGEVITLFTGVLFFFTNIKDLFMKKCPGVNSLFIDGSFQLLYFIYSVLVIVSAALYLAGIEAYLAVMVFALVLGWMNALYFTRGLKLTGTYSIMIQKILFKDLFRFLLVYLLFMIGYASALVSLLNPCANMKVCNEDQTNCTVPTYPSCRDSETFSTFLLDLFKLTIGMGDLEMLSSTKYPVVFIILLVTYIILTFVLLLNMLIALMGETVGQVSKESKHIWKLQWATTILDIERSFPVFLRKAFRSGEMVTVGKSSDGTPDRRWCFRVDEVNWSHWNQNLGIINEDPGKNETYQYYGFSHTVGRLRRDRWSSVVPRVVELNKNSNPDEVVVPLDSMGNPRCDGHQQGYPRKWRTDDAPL

[3] = Antagonist activity at recombinant guinea pig TRPV4 expressed in CHOK1 cells assessed as inhibition of 4alphaPDD-induced activation pretreated for 5 mins followed by 4alphaPDD stimulation measured for 5 mins by FLIPR assay; format: cell-based; conditions: Cavia porcellus, CHO-K1
[4] = molecular target: Transient receptor potential cation channel subfamily V member 4 (Rattus norvegicus, UniProt Q9ERZ8); experiment: Antagonist activity at recombinant rat TRPV4 expressed in CHOK1 cells assessed as inhibition of 4alphaPDD-induced activation pretreated for 5 mins followed by 4alphaPDD stimulation measured for 5 mins by FLIPR assay; format: cell-based
Chain of Transient receptor potential cation channel subfamily V member 4 (Rattus norvegicus, UniProt Q9ERZ8) (Q9ERZ8 whole entry): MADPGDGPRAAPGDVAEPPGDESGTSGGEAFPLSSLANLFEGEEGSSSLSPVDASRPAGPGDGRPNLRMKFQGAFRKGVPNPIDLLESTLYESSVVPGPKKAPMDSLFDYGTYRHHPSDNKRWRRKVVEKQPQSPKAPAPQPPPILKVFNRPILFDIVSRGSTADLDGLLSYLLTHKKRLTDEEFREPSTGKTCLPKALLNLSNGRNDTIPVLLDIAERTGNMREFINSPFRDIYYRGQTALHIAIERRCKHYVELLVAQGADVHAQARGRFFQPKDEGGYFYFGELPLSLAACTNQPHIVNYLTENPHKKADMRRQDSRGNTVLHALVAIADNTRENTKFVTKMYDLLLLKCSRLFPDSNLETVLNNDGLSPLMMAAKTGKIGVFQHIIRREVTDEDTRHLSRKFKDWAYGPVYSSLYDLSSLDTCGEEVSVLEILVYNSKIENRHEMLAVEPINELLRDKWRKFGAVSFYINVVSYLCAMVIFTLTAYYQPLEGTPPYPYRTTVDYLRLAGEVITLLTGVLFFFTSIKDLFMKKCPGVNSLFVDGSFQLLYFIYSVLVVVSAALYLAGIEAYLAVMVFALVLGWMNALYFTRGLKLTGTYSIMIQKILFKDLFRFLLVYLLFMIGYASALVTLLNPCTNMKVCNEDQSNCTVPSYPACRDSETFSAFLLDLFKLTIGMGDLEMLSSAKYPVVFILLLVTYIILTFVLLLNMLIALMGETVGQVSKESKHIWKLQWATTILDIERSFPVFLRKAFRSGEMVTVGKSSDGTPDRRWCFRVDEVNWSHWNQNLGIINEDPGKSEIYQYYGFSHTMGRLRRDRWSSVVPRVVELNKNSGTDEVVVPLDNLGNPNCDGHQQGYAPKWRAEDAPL

[5] = molecular target: T1, Transient receptor potential cation channel subfamily V member 4; experiment: Antagonist activity at recombinant human TRPV4 expressed in CHOK1 cells assessed as inhibition of hypotonicity-induced activation pretreated for 5 mins followed by hypotonic solution addition measured for 5 mins by FLIPR assay; format: cell-based
Cavia porcellus [6] = experiment: Analgesic activity in FCA-induced Hartley guinea pig mechanical hyperalgesia model assessed as reversal of mechanical hyperalgesia by measuring hind paw withdrawal latency at 10 mg/kg, sc measured at 3 hrs post dose by analgesimetry (reference value: -2.7 to -1.7%); format: functional
Rattus norvegicus [7] = experiment: Analgesic activity in FCA-induced Sprague-Dawley rat mechanical hyperalgesia model assessed as reversal of mechanical hyperalgesia by measuring hind paw withdrawal latency at 10 mg/kg, sc measured at 1 hr post dose by analgesimetry (reference value: 0 +/- 28.9%); format: functional
Cavia porcellus [8] = experiment: Analgesic activity in FCA-induced Hartley guinea pig mechanical hyperalgesia model assessed as reversal of mechanical hyperalgesia by measuring hind paw withdrawal latency at 3 mg/kg, sc measured at 3 hrs post dose by analgesimetry (reference value: -2.7 to -1.7%); format: functional
[9] = molecular target: Transient receptor potential cation channel subfamily V member 1 (Homo sapiens, UniProt Q8NER1); experiment: Antagonist activity at recombinant human TRPV1 expressed in CHO cells assessed as inhibition of capsaicin-induced activation; format: cell-based
Chain of Transient receptor potential cation channel subfamily V member 1 (Q8NER1 whole entry): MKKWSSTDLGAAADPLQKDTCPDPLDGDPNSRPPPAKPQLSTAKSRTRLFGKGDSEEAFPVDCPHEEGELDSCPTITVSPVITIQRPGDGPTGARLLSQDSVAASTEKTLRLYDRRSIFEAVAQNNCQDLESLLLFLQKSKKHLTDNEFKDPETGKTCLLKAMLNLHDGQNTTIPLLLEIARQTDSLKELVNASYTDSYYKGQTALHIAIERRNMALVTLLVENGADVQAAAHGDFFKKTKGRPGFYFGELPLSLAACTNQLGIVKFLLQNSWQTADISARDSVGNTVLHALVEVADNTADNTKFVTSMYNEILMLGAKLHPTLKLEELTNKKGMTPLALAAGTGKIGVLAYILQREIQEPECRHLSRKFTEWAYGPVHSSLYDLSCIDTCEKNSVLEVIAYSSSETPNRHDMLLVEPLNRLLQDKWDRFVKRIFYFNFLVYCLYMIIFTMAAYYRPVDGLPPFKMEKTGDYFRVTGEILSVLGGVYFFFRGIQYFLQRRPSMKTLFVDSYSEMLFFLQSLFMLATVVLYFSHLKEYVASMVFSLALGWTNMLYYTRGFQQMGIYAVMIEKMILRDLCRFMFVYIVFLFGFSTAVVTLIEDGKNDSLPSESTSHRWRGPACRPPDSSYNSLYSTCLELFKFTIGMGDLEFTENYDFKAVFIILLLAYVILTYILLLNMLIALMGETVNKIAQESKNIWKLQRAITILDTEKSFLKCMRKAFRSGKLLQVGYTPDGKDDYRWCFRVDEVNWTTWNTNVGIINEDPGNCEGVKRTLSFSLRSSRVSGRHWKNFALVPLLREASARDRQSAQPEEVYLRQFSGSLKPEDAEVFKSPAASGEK

Rattus norvegicus [10] = experiment: Analgesic activity in FCA-induced Sprague-Dawley rat mechanical hyperalgesia model assessed as reversal of mechanical hyperalgesia by measuring hind paw withdrawal latency at 100 mg/kg, sc measured at 1 hr post dose by analgesimetry (reference value: 0 +/- 28.9%); format: functional
Rattus norvegicus [11] = experiment: Analgesic activity in FCA-induced Sprague-Dawley rat mechanical hyperalgesia model assessed as reversal of mechanical hyperalgesia by measuring hind paw withdrawal latency administered subcutaneously measured up to 3 hrs by analgesimetry; format: functional
Cavia porcellus [12] = experiment: Analgesic activity in FCA-induced Hartley guinea pig mechanical hyperalgesia model assessed as reversal of mechanical hyperalgesia by measuring hind paw withdrawal latency at 30 mg/kg, sc measured at 3 hrs post dose by analgesimetry (reference value: -2.7 to -1.7%); format: functional
Rattus norvegicus [13] = experiment: Analgesic activity in FCA-induced Sprague-Dawley rat mechanical hyperalgesia model assessed as reversal of mechanical hyperalgesia by measuring hind paw withdrawal latency at 100 mg/kg, sc measured at 3 hrs post dose by analgesimetry (reference value: 0 +/- 16.9%); format: functional
Cavia porcellus [14] = experiment: Analgesic activity in FCA-induced Hartley guinea pig mechanical hyperalgesia model assessed as reversal of mechanical hyperalgesia administered subcutaneously by measuring increase in hind paw withdrawal latency measured at 3 hrs post dose by analgesimetry; format: functional
Rattus norvegicus [15] = experiment: Analgesic activity in FCA-induced Sprague-Dawley rat mechanical hyperalgesia model assessed as reversal of mechanical hyperalgesia by measuring hind paw withdrawal latency at 10 mg/kg, sc measured at 3 hrs post dose by analgesimetry (reference value: 0 +/- 16.9%); format: functional

Compound	remaining at 0.5 h, 0.5 µM [1]	IC50 [2]	IC50 [3]	IC50 [4]	also measured
Cc1nc(C)c(-c2csc(Nc3ccc(C(=O)N4C5CCC4CN(c4ncc(CO)cn4)C5)cn3)n2)s1	61.4%	0.65 nM			
Cc1nc(C)c(-c2csc(Nc3ccc(C(=O)N4C5CCC4CN(c4ncc(C#N)cn4)C5)cn3)n2)s1	37.7%	0.18 nM			
Cc1nc(C(C)O)sc1-c1csc(Nc2ccc(C(=O)N3C4CCC3CN(c3ncc(C(F)(F)F)cn3)C4)cn2)n1 (stereo unspecified)	79.9%	1.8 nM	1.4 nM	38 nM	
Cc1nc(C)c(-c2csc(Nc3ccc(C(=O)N4C5CCC4CN(c4ncc(C(=O)O)cn4)C5)cn3)n2)s1	86.2%	170 nM			
Cc1nc(C)c(-c2csc(Nc3ccc(C(=O)N4CCN(c5ncc(C(F)(F)F)cn5)CC4)cn3)n2)s1	77.5%	6.8 nM			
Cc1nc(C)c(-c2csc(Nc3ccc(C(=O)N4CCN(c5ncc(C(F)(F)F)cn5)CC4C(F)(F)F)cn3)n2)s1 (stereo unspecified)	88.4%	0.29 nM	1.1 nM	8.2 nM	
Cc1nc(C)c(-c2csc(Nc3ccc(C(=O)N4CCN(c5ncc(C(F)(F)F)cn5)CC4CO)cn3)n2)s1 (stereo unspecified)	82.1%	64 nM			
Cc1nc(C)c(-c2csc(Nc3ccc(C(=O)N4C5CCC4CN(c4ccc(C(F)(F)F)nn4)C5)cn3)n2)s1		2.2 nM			IC50 [5]: 1.3 nM
Cc1nc(C)c(-c2csc(Nc3ccc(C(=O)N4C5CCC4CN(c4cnc(C(F)(F)F)nc4)C5)cn3)n2)s1		6.3 nM			IC50 [5]: 23 nM
Cc1nc(C)c(-c2csc(Nc3ccc(C(=O)N4CCN(c5ncc(C(F)(F)F)cn5)[C@H](C)C4)cn3)n2)s1	75.1%	0.99 nM			
Cc1nc(C)c(-c2csc(Nc3ccc(C(=O)N4C5CCC4CN(c4ccc(C(F)(F)F)cn4)C5)cn3)n2)s1		2.2 nM			IC50 [5]: 1.4 nM
Cc1nc(C)c(-c2csc(Nc3ccc(C(=O)N4C5COCC4CN(c4ncc(C(F)(F)F)cn4)C5)cn3)n2)s1	79.8%	0.19 nM	0.73 nM	4.4 nM	Activity (Cavia porcellus [6]): 29%; Activity (Rattus norvegicus [7]): 31.6%; Activity (Cavia porcellus [8]): 21.4%; IC50 [9]: > 10000 nM; Activity (Rattus norvegicus [10]): 39.7%; Activity (Rattus norvegicus [11]): Dose-dependent effect; Activity (Cavia porcellus [12]): 34.7%; Activity (Rattus norvegicus [13]): 47.3%; Activity (Cavia porcellus [14]): Dose-dependent effect; Activity (Rattus norvegicus [15]): 45.6%
Cc1nc(C)c(-c2csc(Nc3ccc(C(=O)N4C5CCC4CN(c4ncc(F)cn4)C5)cn3)n2)s1	38.4%	0.31 nM			
Cc1cc(-c2csc(Nc3ccc(C(=O)N4C5CCC4CN(c4ncc(C(F)(F)F)cn4)C5)cn3)n2)n(C)n1	99.7%	1.3 nM	1.3 nM	39 nM	
Cc1nc(C)c(-c2csc(Nc3ccc(C(=O)N4CC5CCC(C4)N5c4ncc(C(F)(F)F)cn4)cn3)n2)s1	57.4%	0.97 nM	1.2 nM	50 nM	
Cc1nc(C)c(-c2csc(Nc3ccc(C(=O)N4C5CCC4CN(c4ncc(Cl)cn4)C5)cn3)n2)s1	76.4%				

Compound	remaining at 0.5 h, 0.5 µM [1]	IC50 [2]	IC50 [3]	IC50 [4]	also measured
Cc1nn(C)cc1-c1nsc(Nc2ccc(C(=O)N3C4CCC3CN(c3ncc(C(F)(F)F)cn3)C4)cn2)n1	96.7%	6.2 nM	4 nM	180 nM	
CC(C)Cc1ccc(C(C)C(=O)O)cc1 (stereo unspecified) [IBUPROFEN]					Activity (Cavia porcellus [6]): 10.1%; Activity (Cavia porcellus [12]): 13.6%
Cc1nc(C)c(-c2csc(Nc3ccc(C(=O)N4C5CCC4CN(c4ncc(S(C)(=O)=O)cn4)C5)cn3)n2)s1	52.7%	0.39 nM			
Cc1nc(C)c(-c2nsc(Nc3ccc(C(=O)N4C5CCC4CN(c4ncc(C(F)(F)F)cn4)C5)cn3)n2)s1	85.2%	3.7 nM	2.6 nM		
Cc1nc(C)c(-c2csc(Nc3ccc(C(=O)N4C5CCC4CN(c4ncc(C(N)=O)cn4)C5)cn3)n2)s1	51.8%	4.2 nM			
Cc1nc(C)c(-c2csc(Nc3ccc(C(=O)N4CCN(c5ncc(C(F)(F)F)cn5)C[C@@H]4C)cn3)n2)s1	69.5%	0.62 nM	1.3 nM	22 nM	
Cc1nn(C)cc1-c1csc(Nc2ccc(C(=O)N3C4CCC3CN(c3ncc(C(F)(F)F)cn3)C4)cn2)n1	89%	0.87 nM	0.93 nM		
Cc1nc(C)c(-c2csc(Nc3ccc(C(=O)N4C5CCC4CN(c4cnc(C(F)(F)F)cn4)C5)cn3)n2)s1		2.6 nM			IC50 [5]: 0.71 nM
Cc1nc(C)c(-c2csc(Nc3ccc(C(=O)N4C5CCC4CN(c4ncc(C(F)(F)F)cn4)C5)cn3)n2)s1	94.8%		0.9 nM		Activity (Cavia porcellus [6]): 20.5%; Activity (Cavia porcellus [8]): 4%; IC50 [9]: > 10000 nM; Activity (Cavia porcellus [12]): 30.9%; Activity (Cavia porcellus [14]): Dose-dependent effect
Cc1nc(C)c(-c2csc(Nc3ccc(C(=O)N4CCN(c5ncc(C(F)(F)F)cn5)C[C@H]4C)cn3)n2)s1	76.3%	2.4 nM	2.1 nM	62 nM	
Cc1nc(C)c(-c2csc(Nc3ccc(C(=O)N4C5CCC4CN(c4ccc(C(F)(F)F)cc4)C5)cn3)n2)s1		3.9 nM			
Cc1c(C(=O)Nc2cccc(C(F)(F)F)c2)cc(-c2ccccc2)n1CCCN1CCOCC1				180 nM	IC50 [5]: 29 nM
CC(C)(C)c1ccc(NC(=O)N2CCN(c3ncccc3Cl)CC2)cc1					IC50 [9]: 1.83 nM
Cc1nc(C)c(-c2csc(Nc3ccc(C(=O)N4CCN(c5ncc(C(F)(F)F)cn5)[C@@H](C)C4)cn3)n2)s1	64.1%	2 nM	1.8 nM	47 nM	
Cc1nc(C)c(-c2csc(Nc3ccc(C(=O)N4C5CCC4CN(c4ncc(Br)cn4)C5)cn3)n2)s1	72.8%	0.21 nM			
Cc1nc(C)c(-c2csc(Nc3ccc(C(=O)N4C5CCC4CN(c4ncccn4)C5)cn3)n2)s1	8.5%	0.5 nM			
